Laboratory results from ChEMBL document CHEMBL1157065, “Synthesis and evaluation of some new substituted benzothiazepine and benzoxazepine derivatives as anticonvulsant agents” (Eur J Med Chem, 2010).

Key:
Rattus norvegicus = assay: Anticonvulsant activity in Charles foster rat assessed as protection against maximal electroshock-induced seizures at 30 mg/kg, ip administered 1 hr before electroshock challenge; assay type: functional; conditions: route intraperitoneal
How it was run: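 Charles Foster rats of either sex, 90–150 g, in groups of ten, dosed i.p. with test drug or phenytoin sodium 30 mg/kg. 1 h after dosing, shock of 150 mA delivered by convulsiometer through ear electrodes for 2 s. Presence or absence of extensor response recorded.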

[1] = Acute toxicity in ip dosed mouse; assay type: organism-based; conditions: in vivo, read-out: ALD50

| Structure (SMILES) | Activity (Rattus norvegicus) | LD50 [1] |
| --- | --- | --- |
| COc1ccc(N/C=C2\C(c3ccc(O)cc3)=Nc3ccccc3OC2c2cccc(OC)c2)cc1 (configuration not stated) | 70% | > 1000 mg/kg |
| Oc1ccc(C2=Nc3ccccc3OC(c3ccccc3Cl)C2)cc1 (configuration not stated) | 70% | > 1000 mg/kg |
| Oc1ccc(C2=Nc3ccccc3SC(c3ccc(Cl)cc3)C2)cc1 (configuration not stated) | 70% | > 1000 mg/kg |
| Oc1ccc(C2=Nc3ccccc3OC(c3ccc(Cl)cc3)C2)cc1 (configuration not stated) | 60% | > 1000 mg/kg |
| Oc1ccc(C2=Nc3ccccc3OC(c3ccc(O)cc3)C2)cc1 (configuration not stated) | 70% | > 1000 mg/kg |
| COc1cccc(C2Sc3ccccc3N=C(c3ccc(O)cc3)/C2=C\Nc2ccc(Cl)cc2)c1 (configuration not stated) | 40% | > 1000 mg/kg |
| COc1ccc(N/C=C2\C(c3ccc(O)cc3)=Nc3ccccc3SC2c2cccc(OC)c2)cc1 (configuration not stated) | 50% | > 1000 mg/kg |
| Oc1ccc(C2=Nc3ccccc3OC(c3ccccc3O)C2)cc1 (configuration not stated) | 60% | > 1000 mg/kg |
| COc1cccc(C2Oc3ccccc3N=C(c3ccc(O)cc3)/C2=C\Nc2ccc(Cl)cc2)c1 (configuration not stated) | 30% | > 1000 mg/kg |
| Oc1ccc(C2=Nc3ccccc3OC(c3ccccc3Cl)/C2=C/Nc2ccc(Cl)cc2)cc1 (configuration not stated) | 50% | > 1000 mg/kg |
| Oc1ccc(C2=Nc3ccccc3OC(c3ccc(Cl)cc3)/C2=C/Nc2ccc(Cl)cc2)cc1 (configuration not stated) | 60% | > 1000 mg/kg |
| COc1ccc(N/C=C2\C(c3ccc(O)cc3)=Nc3ccccc3OC2c2ccccc2Cl)cc1 (configuration not stated) | 60% | > 1000 mg/kg |
| Oc1ccc(C2=Nc3ccccc3SC(c3ccccc3Cl)/C2=C/Nc2ccc(Cl)cc2)cc1 (configuration not stated) | 70% | > 1000 mg/kg |
| Oc1ccc(C2=Nc3ccccc3SC(c3ccccc3Cl)C2)cc1 (configuration not stated) | 80% | > 1000 mg/kg |
| Oc1ccc(C2=Nc3ccccc3SC(c3ccccc3O)C2)cc1 (configuration not stated) | 70% | > 1000 mg/kg |
| Oc1ccc(C2=Nc3ccccc3SC(c3ccc(O)cc3)C2)cc1 (configuration not stated) | 60% | > 1000 mg/kg |

| Structure (SMILES) | Activity (Rattus norvegicus) | LD50 [1] |
| --- | --- | --- |
| COc1cccc(C2CC(c3ccc(O)cc3)=Nc3ccccc3O2)c1 (configuration not stated) | 20% | > 1000 mg/kg |
| COc1cccc(C2CC(c3ccc(O)cc3)=Nc3ccccc3S2)c1 (configuration not stated) | 30% | > 1000 mg/kg |
| COc1ccc(N/C=C2\C(c3ccc(O)cc3)=Nc3ccccc3OC2c2ccc(Cl)cc2)cc1 (configuration not stated) | 50% | > 1000 mg/kg |
| Oc1ccc(C2=Nc3ccccc3SC(c3ccc(Cl)cc3)/C2=C/Nc2ccc(Cl)cc2)cc1 (configuration not stated) | 70% | > 1000 mg/kg |
| Oc1ccc(C2=Nc3ccccc3SC(c3ccccc3O)/C2=C/Nc2ccc(Cl)cc2)cc1 (configuration not stated) | 60% | > 1000 mg/kg |
| Oc1ccc(C2=Nc3ccccc3SC(c3ccc(O)cc3)/C2=C/Nc2ccc(Cl)cc2)cc1 (configuration not stated) | 60% | > 1000 mg/kg |
| COc1ccc(N/C=C2\C(c3ccc(O)cc3)=Nc3ccccc3SC2c2ccccc2Cl)cc1 (configuration not stated) | 90% | > 1000 mg/kg |
| COc1ccc(N/C=C2\C(c3ccc(O)cc3)=Nc3ccccc3SC2c2ccc(Cl)cc2)cc1 (configuration not stated) | 70% | > 2000 mg/kg |
| COc1ccc(N/C=C2\C(c3ccc(O)cc3)=Nc3ccccc3SC2c2ccccc2O)cc1 (configuration not stated) | 70% | > 1000 mg/kg |
| COc1ccc(N/C=C2\C(c3ccc(O)cc3)=Nc3ccccc3OC2c2ccccc2O)cc1 (configuration not stated) | 60% | > 1000 mg/kg |
| COc1ccc(N/C=C2\C(c3ccc(O)cc3)=Nc3ccccc3SC2c2ccc(O)cc2)cc1 (configuration not stated) | 60% | > 1000 mg/kg |
| Oc1ccc(C2=Nc3ccccc3OC(c3ccccc3O)/C2=C/Nc2ccc(Cl)cc2)cc1 (configuration not stated) | 60% | > 1000 mg/kg |
| Oc1ccc(C2=Nc3ccccc3OC(c3ccc(O)cc3)/C2=C/Nc2ccc(Cl)cc2)cc1 (configuration not stated) | 70% | > 1000 mg/kg |
| COc1ccc(N/C=C2\C(c3ccc(O)cc3)=Nc3ccccc3OC2c2ccc(O)cc2)cc1 (configuration not stated) | 50% | > 1000 mg/kg |
| O=C1N=C([O-])NC1(c1ccccc1)c1ccccc1.[Na+] [PHENYTOIN SODIUM] | 80% | – |
| CC(O)CO (configuration not stated) [PROPYLENE GLYCOL] | 0% | – |
